Laboratory results as given in ChEMBL document CHEMBL5724801, “EUbOPEN Chemogenomics Library - Multiplex” (2024).
Values joined by “and” are separate entries in the source; they are usually repeats but may differ in a detail not shown here. Equal values may be shown once.

Tested on: U2OS
Assay: Multiplex assay against U2OS
Type: toxicity, cell-based
Details: human
In short: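 With compound added, live cells were imaged on a CQ1 microscope at 37°C and 5% CO2; staining with Hoechst33342, BioTracker Green Microtubule Cytoskeleton Dye, MitoTracker Red and Annexin V Alexa Fluor 680 had been done at seeding. The CellPathfinder machine-learning gating scheme split cells into Hoechst high-intensity objects or normal cells, normal cells into healthy, pyknosed or fragmented nuclei, and pyknosed cells into mitotic or apoptotic. The tubulin, mitochondrial-mass and membrane-permeability phenotypes are per cents of healthy-nucleus cells.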

[1] = 12 h, 1 µM, compound concentration 1 uM
[2] = 12 h, 10 µM, compound concentration 10 uM
[3] = 24 h, 1 µM, compound concentration 1 uM
[4] = 24 h, 10 µM, compound concentration 10 uM
[5] = 48 h, 1 µM, compound concentration 1 uM
[6] = 48 h, 10 µM, compound concentration 10 uM

CCCCC(=O)N(Cc1ccc(-c2ccccc2-c2nnn[nH]2)cc1)[C@H](C(=O)O)C(C)C
Population Apoptotic (%) [1]: 85% and 100%
Population Fragmented Nuclei (%) [1]: 28% and 15%
Population Healthy Nuclei (%) [1]: 63% and 79%
Population Hoechst High Intensity Objects (%) [1]: 1% and 3%
Population Membrane Permeable-Phenotype (%) [1]: 8% and 9%
Population Mitochondria Different-Phenotype (%) [1]: 3% and 5%
Population Mitotic Cells (%) [1]: 14% and 0%
Population Normal (%) [1]: 98% and 96%
Population Pyknosed Nuclei (%) [1]: 8% and 4%
Population Tubulin-Different-Phenotype (%) [1]: 4% and 2%
Total Cell Count [1]: 259 and 130
Population Apoptotic (%) [2]: 75%
Population Fragmented Nuclei (%) [2]: 35% and 24%
Population Healthy Nuclei (%) [2]: 55% and 71%
Population Hoechst High Intensity Objects (%) [2]: 1% and 0%
Population Membrane Permeable-Phenotype (%) [2]: 3% and 1%
Population Mitochondria Different-Phenotype (%) [2]: 2%
Population Mitotic Cells (%) [2]: 25%
Population Normal (%) [2]: 98% and 99%
Population Pyknosed Nuclei (%) [2]: 9% and 3%
Population Tubulin-Different-Phenotype (%) [2]: 2% and 0%
Total Cell Count [2]: 218 and 108
Population Apoptotic (%) [3]: 86% and 83%
Population Fragmented Nuclei (%) [3]: 23% and 10%
Population Healthy Nuclei (%) [3]: 68% and 77%
Population Hoechst High Intensity Objects (%) [3]: 2% and 6%
Population Membrane Permeable-Phenotype (%) [3]: 5% and 9%
Population Mitochondria Different-Phenotype (%) [3]: 3% and 6%
Population Mitotic Cells (%) [3]: 13% and 16%
Population Normal (%) [3]: 97% and 93%
Population Pyknosed Nuclei (%) [3]: 7% and 12%
Population Tubulin-Different-Phenotype (%) [3]: 2% and 7%
Total Cell Count [3]: 289 and 158
Population Apoptotic (%) [4]: 82% and 84%
Population Fragmented Nuclei (%) [4]: 31% and 22%
Population Healthy Nuclei (%) [4]: 59% and 67%
Population Hoechst High Intensity Objects (%) [4]: 2% and 0%
Population Membrane Permeable-Phenotype (%) [4]: 3% and 4%
Population Mitochondria Different-Phenotype (%) [4]: 2% and 8%
Population Mitotic Cells (%) [4]: 17% and 15%
Population Normal (%) [4]: 97% and 100%
Population Pyknosed Nuclei (%) [4]: 8% and 9%
Population Tubulin-Different-Phenotype (%) [4]: 2% and 6%
Total Cell Count [4]: 272 and 135
Population Apoptotic (%) [5]: 86% and 85%
Population Fragmented Nuclei (%) [5]: 17% and 20%
Population Healthy Nuclei (%) [5]: 75% and 68%
Population Hoechst High Intensity Objects (%) [5]: 2% and 3%
Population Membrane Permeable-Phenotype (%) [5]: 5% and 7%
Population Mitochondria Different-Phenotype (%) [5]: 3%
Population Mitotic Cells (%) [5]: 13% and 15%
Population Normal (%) [5]: 97% and 96%
Population Pyknosed Nuclei (%) [5]: 7% and 10%
Population Tubulin-Different-Phenotype (%) [5]: 2% and 3%
Total Cell Count [5]: 397 and 201
Population Apoptotic (%) [6]: 83% and 87%
Population Fragmented Nuclei (%) [6]: 22% and 21%
Population Healthy Nuclei (%) [6]: 70% and 60%
Population Hoechst High Intensity Objects (%) [6]: 1% and 4%
Population Membrane Permeable-Phenotype (%) [6]: 6% and 4%
Population Mitochondria Different-Phenotype (%) [6]: 2% and 3%
Population Mitotic Cells (%) [6]: 16% and 12%
Population Normal (%) [6]: 98% and 95%
Population Pyknosed Nuclei (%) [6]: 7% and 17%
Population Tubulin-Different-Phenotype (%) [6]: 2% and 6%
Total Cell Count [6]: 347 and 188

CC(F)(F)CN1CCOc2c(nn(-c3ccccc3Cl)c2-c2ccc(Cl)cc2)C1=O
Population Apoptotic (%) [1]: 81% and 100%
Population Healthy Nuclei (%) [1]: 53% and 71%
Population Hoechst High Intensity Objects (%) [1]: 2% and 0%
Population Membrane Permeable-Phenotype (%) [1]: 3%
Population Mitotic Cells (%) [1]: 18% and 0%
Population Normal (%) [1]: 97% and 99%
Population Tubulin-Different-Phenotype (%) [1]: 8% and 4%
Total Cell Count [1]: 219 and 121
Population Apoptotic (%) [2]: 83% and 60%
Population Healthy Nuclei (%) [2]: 62% and 71%
Population Hoechst High Intensity Objects (%) [2]: 1%
Population Membrane Permeable-Phenotype (%) [2]: 10%
Population Mitotic Cells (%) [2]: 16% and 40%
Population Normal (%) [2]: 98%
Population Tubulin-Different-Phenotype (%) [2]: 14% and 5%
Total Cell Count [2]: 216 and 130
Population Apoptotic (%) [3]: 95% and 90%
Population Healthy Nuclei (%) [3]: 55% and 71%
Population Hoechst High Intensity Objects (%) [3]: 4% and 1%
Population Membrane Permeable-Phenotype (%) [3]: 9%
Population Mitotic Cells (%) [3]: 4% and 10%
Population Normal (%) [3]: 95% and 98%
Population Tubulin-Different-Phenotype (%) [3]: 6% and 13%
Total Cell Count [3]: 246 and 155
Population Apoptotic (%) [4]: 70% and 80%
Population Healthy Nuclei (%) [4]: 63% and 77%
Population Hoechst High Intensity Objects (%) [4]: 1%
Population Mitotic Cells (%) [4]: 29% and 20%
Population Normal (%) [4]: 98%
Population Tubulin-Different-Phenotype (%) [4]: 7% and 5%
Total Cell Count [4]: 248 and 154
Population Apoptotic (%) [5]: 94% and 89%
Population Healthy Nuclei (%) [5]: 66% and 69%
Population Hoechst High Intensity Objects (%) [5]: 4% and 1%
Population Membrane Permeable-Phenotype (%) [5]: 6% and 7%
Population Mitotic Cells (%) [5]: 5% and 10%
Population Normal (%) [5]: 95% and 98%
Population Tubulin-Different-Phenotype (%) [5]: 3% and 6%
Total Cell Count [5]: 333 and 203
Population Apoptotic (%) [6]: 96% and 88%
Population Healthy Nuclei (%) [6]: 68% and 72%
Population Hoechst High Intensity Objects (%) [6]: 1% and 4%
Population Membrane Permeable-Phenotype (%) [6]: 8%
Population Mitotic Cells (%) [6]: 3% and 11%
Population Normal (%) [6]: 98% and 95%
Population Tubulin-Different-Phenotype (%) [6]: 6% and 4%
Total Cell Count [6]: 322 and 204
